# FLuc inh counter – firefly luciferase enzyme inhibitors, primary screen, artefact control for luciferase-based inhibitor screens, biochemical, luminescence, ATPLite; 10 min; inhibition, % at 10 µM; 200,000 tested, 1.5% active; Luciferin 4-monooxygenase (Photinus pyralis), P08659;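 active = inhibition above about 50% when tested at 10 µM, limit read from the data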
# Target sequence (P08659 whole entry, looked up): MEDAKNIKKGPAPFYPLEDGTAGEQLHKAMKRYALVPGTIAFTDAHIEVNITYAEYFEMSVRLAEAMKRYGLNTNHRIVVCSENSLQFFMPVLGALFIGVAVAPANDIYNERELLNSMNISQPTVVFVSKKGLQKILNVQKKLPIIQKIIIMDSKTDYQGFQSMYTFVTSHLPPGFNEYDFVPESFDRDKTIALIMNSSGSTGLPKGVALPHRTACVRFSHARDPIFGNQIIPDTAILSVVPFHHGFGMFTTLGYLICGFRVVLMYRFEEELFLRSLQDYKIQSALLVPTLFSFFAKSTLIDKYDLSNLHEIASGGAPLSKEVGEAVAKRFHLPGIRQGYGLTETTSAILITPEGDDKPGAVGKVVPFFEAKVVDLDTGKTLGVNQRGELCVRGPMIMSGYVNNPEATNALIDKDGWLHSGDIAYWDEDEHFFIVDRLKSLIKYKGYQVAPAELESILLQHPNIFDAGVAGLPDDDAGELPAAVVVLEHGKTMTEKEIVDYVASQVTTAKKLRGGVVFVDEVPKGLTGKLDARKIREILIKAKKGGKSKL
# HSP90 refold inh – HSP90 inhibitors, primary screen, cell lysate, luminescence; Heat shock protein HSP 90 (rabbit reticulocyte lysate; luciferase refolding); 290,000 tested, 0.91% active; Rabbit reticulocyte lysate, luciferase refolding luminescence, 3 h; inhibition, % at 5.6 µM;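 active = inhibition above the screen-wide mean plus 3 SD, computed separately per campaign, cut at about 16% in these data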;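 note: 0% = DMSO wells and 100% = 60 µM geldanamycin wells; inhibitors lower the luminescence because luciferase stays unfolded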
# TRAIL sens C8 – viability loss with TRAIL in NB7+C8 cells, primary screen, TRAIL sensitizer project, cell-based, ATPlite luminescence | inhibition (viability loss, TRAIL sensitization), % at 10 µM | 360,000 tested, 1% active | AID 624354, 2012;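 active = compounds causing at least 50% loss of cell viability in the single-dose screen, relative to plate controls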
# FLuc act counter – FLuc activators, initial screening, artefact control for FLuc-dependent activation tests, biochemical, ATPlite luminescence; AID 1027, 2008; activation factor at 10 µM; ATPlite luciferase biochemical, 10 min; 0 = ATP-free wells, 1 = DMSO control; 200,000 tested, under 10 active; Luciferin 4-monooxygenase (Photinus pyralis), P08659;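 active = luciferase activation factor, scaled between plate controls, of at least 2 with compound at 10 µM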
#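 assay system = Luciferase/luciferin detection reagent, cell-free biochemical luciferase assay | also added = ATP substrate | times = 10 min post-reagent at room temperature | measured by = luminescence from luciferase reaction | measure = luciferase activation, seen as luminescence increase over controls | benchmarks = low control with PBS replacing ATP, high control enzyme plus ATP without compound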
# PPC-1+TRAIL kill – compounds killing PPC-1 cancer cells with TRAIL present, primary screen, TRAIL potentiator project, ATPLite luminescence, uHTS. 220,000 tested, 0.41% active. cell killing (% activity), % at 4 µM or 5 µM. PPC-1 cells + TRAIL, ATPLite viability luminescence;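 active = cell killing above 50% in the first pass at 4 µM, then a duplicate retest at 5 µM averaging 50% or more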;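 note: plate controls were cells with TRAIL plus DMSO for no effect and medium-only wells lacking cells for full effect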
# HSP90 confirm – HSP90 inhibitors, confirmation, cell lysate, luminescence. shares compounds with HSP90 refold inh. rabbit reticulocyte lysate, luciferase refolding luminescence, 3 h. inhibition, % at 5.9 µM. 2,300 tested, 64% active. AID 1846, 2009; in the data active = inhibition above about 18%;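 note: 0% = vehicle wells and 100% = reference inhibitor wells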
# luciferase ctr – firefly luciferase inhibitors, HSP90 counter-screen, confirmation, artefact control for HSP90 inhibitor project, biochemical, luminescence, triplicate | shares compounds with HSP90 refold inh | 2,300 tested, 48% active | inhibition, % at 5.9 µM | purified native firefly luciferase;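 active = inhibition above the mean inhibition of all tested sample wells plus 3 SD, cut at about 10% in these data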;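 note: 0% = DMSO with luciferase and 100% = wells lacking luciferase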
# Numbers without * were called inactive; x = no result shown. An excerpt weighted towards active compounds, which were near 2% of everything screened.
SMILES,FLuc inh counter,HSP90 refold inh,TRAIL sens C8,FLuc act counter,PPC-1+TRAIL kill,HSP90 confirm,luciferase ctr
CCCS(=O)(=O)NC(=O)C1(C)CCCN(C(=O)c2ccccc2F)C1 (stereo unspecified),x,x,-1,x,x,x,x
CCCOc1ccc(/C=N/Nc2ccccc2[N+](=O)[O-])c(O)c1,22,3,42,0.8,18,x,x
COc1ccc(-n2c(C)cc(-c3cn4cccc(C)c4n3)c2C)cc1,-6,-1,-5,1.1,6,x,x
COC(=O)NCCOC(=O)N(O)c1ccc(Br)cc1,-5,50*,5,1.1,13,75*,-20
COc1ccccc1C(=O)NC(=S)N1CCCc2ccccc21,7,18*,8,0.9,17,20*,13*
CC(=O)N1/C(=C/c2ccc(N(C)C)cc2)C(=O)c2ccccc21,9,18*,-47,0.9,2,5,-13
O=C(NCCC(NS(=O)(=O)OCC(Cl)(Cl)Cl)c1ccccc1)C(F)(F)F (stereo unspecified),x,1,2,x,x,x,x
Cc1ccc2nc(CN(C)C(=O)[C@H]3O[C@@H](n4ccc(N)nc4=O)[C@H](O)[C@@H]3O)[nH]c2c1,x,x,6,x,x,x,x
CN(C(=O)CCCN1C(=O)c2ccccc2C1=O)C1CCCCC1,x,x,-7,x,x,x,x
CCC(=O)Nc1cccc(-c2ccc(N3CCCCC3)nn2)c1,x,25*,83*,x,x,47*,15*
O=C(Nc1ccc(NC(=O)c2ccco2)cc1)c1ccco1,x,4,3,x,x,x,x
Cc1nc(NC(N)=S)sc1C(=O)Nc1ccccc1,-10,19*,-4,1.1,19,26*,-7
Cc1ccc(C)c(C(=O)COC(=O)c2cccc(N3C(=O)c4c(C)nc5ccccc5c4C3=O)c2)c1,60*,27*,57*,0.4,65*,14,-3
COc1ccc(CN2C[C@@H](CO)O[C@@H](n3cnc4c(NCc5ccc(F)cc5)ncnc43)C2)cc1,x,x,5,x,x,x,x
COc1ccc(-c2cc3nc4n(c(=O)c3s2)CCC4)cc1,84*,30*,71*,0.2,-11,80*,68*
O=C(Nc1nc2c(s1)CCCC2)c1cccnc1,35,3,9,0.6,19,x,x
Cc1ccccc1NC(=S)NNC(=O)c1csc2c1CCC(C)C2 (stereo unspecified),60*,67*,17,0.4,39,61*,52*
C/C(Cn1nnc([N+](=O)[O-])n1)=N\NC(=O)c1ccc(Cl)c(Cl)c1,-9,0,21,1.1,-6,x,x
CSCC[C@H](NC(=O)Cc1ccc(Cl)cc1)C(=O)N1CCC2(CC1)NCCc1[nH]cnc12,x,2,-6,x,x,x,x
O=C(O)c1c(-c2ccccc2)oc2ccc(O)cc12,x,-4,-20,x,x,x,x
O=C(O)c1cccc(-n2c(O)c(C=C3N=c4ccccc4=N3)sc2=S)c1,x,47*,-29,x,4,66*,-2
N/C(=N\OC(=O)c1ccc(F)cc1)c1ccc(Br)cc1,36,5,48,0.6,21,x,x
CC(=O)N1CCC2(CC1)CC(=O)c1cc(OCC(=O)N3CCOCC3)ccc1O2,-8,-3,10,1.1,-3,x,x
O=C(O)c1cc(N/N=C/c2cccs2)ccc1Cl,2,24*,x,1,-5,67*,21*
CCN(C(=O)Nc1cccc(Cl)c1)c1ccccc1,x,2,-12,x,x,x,x
SMILES,FLuc inh counter,HSP90 refold inh,TRAIL sens C8,FLuc act counter,PPC-1+TRAIL kill,HSP90 confirm,luciferase ctr
O=C(NCCc1ccc(Cl)cc1)c1ccc2c(c1)OCCO2,x,18*,12,x,x,27*,23*
N#CC1(Nc2ccc3ccccc3c2)CCCC1,x,x,-4,x,x,x,x
Cc1nc(NC(=O)/C=C/c2ccco2)sc1C,34,-1,46,0.7,7,x,x
CCOc1ccc2nc(COC(=O)c3cccs3)c(C(=O)c3ccccc3)[n+]([O-])c2c1,1,0,21,1,11,x,x
Cc1cc(C)cc(Nc2ccc(C(=O)O)cc2N)c1,-1,23*,-8,1,15,1,-18
C=C1C2(C(=O)NCc3ccco3)CCC(C2)C1(C)C (stereo unspecified),-5,20*,-1,1,-4,-6,-9
Cc1ccc2nc(NC(=O)CCCC(=O)O)sc2c1,66*,17*,27,0.3,6,24*,-9
COc1ccc(/C=C/C(=O)NC(=S)NNC(=O)c2cc(OC)c(OC)c(OC)c2)cc1,x,26*,-5,x,11,61*,27*
Cc1c(OCc2ccccc2)c(=O)ccn1Cc1ccccc1,-4,20*,-13,1,12,-7,-17
CSc1ccc(NC(=O)Nc2cc(C)ccn2)cc1,x,14,55*,x,33,55*,49*
COc1ccc2cc(S(=O)(=O)N3CCCC3)ccc2c1,x,0,1,x,x,x,x
Cc1ccc(C(=O)NCC(=O)NNC(=O)CN(C)S(=O)(=O)c2ccc(Cl)cc2)s1,x,x,-2,x,x,x,x
CCOC(=O)c1c(NC(=O)C(NCCN(C)C)c2ccccc2)sc2c1CCCC2 (stereo unspecified),x,23*,29,x,x,6,-3
c1ccc(OCCSc2nnc3sc4ccccc4n23)cc1,80*,45*,37,0.2,40,76*,74*
Cc1ccc(C(=O)/C=C/Nc2ccccn2)cc1,x,66*,82*,x,x,96*,91*
C[C@H]1CN([C@@H](C)CO)C(=O)c2cc(C#CCC3CCCC3)cnc2O[C@@H]1CN(C)C(=O)CC1CC1,x,x,-31,x,x,x,x
O=C1c2ccccc2C(c2nnnn2-c2ccc3c(c2)OCCO3)N1Cc1cccs1 (stereo unspecified),x,x,-13,x,x,x,x
COc1ccc(C[C@H]2CN3C(=NC[C@@H]3C(C)C)N2CCNC(=O)c2ccc(C)c(Br)c2)cc1,-6,18*,31,1.1,16,3,-7
Clc1cccc(-c2ccc(CNCCCN3CCOCC3)o2)c1,-6,27*,1,1.1,2,1,-4
Cc1c(C)c2ccc(OCC(=O)Nc3ccccn3)cc2oc1=O,x,25*,38,x,x,64*,28*
Cn1cccc1/C=N/N1CCN(c2ccccc2)CC1,-1,21*,0,1,11,6,-9

# Compound activity: PubChem BioAssay, several laboratories
